HTRA1 inhibitor: HTRA1 serine protease inhibitors, primary screen, biochemical, fluorescence polarization, HTS | actives 0.5% (n = 340,000) | inhibition, % at 5.96 µM | AID 504803, 2011 | recombinant HTRA1, FP-rhodamine activity-based probe; in the data active means inhibition above about 36%
ABHD4 inh: ABHD4 inhibitors, primary screen, biochemical, fluorescence polarization, mouse. purified mABHD4, FP-Rh probe fluorescence polarization. AID 720543, 2013. inhibition, % at 8.92 µM. actives 0.54% (n = 370,000);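 active means inhibition exceeding the mean over every tested compound plus 3 SD, cut at about 30% in these data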
Target sequence (Q8VD66 whole entry, looked up): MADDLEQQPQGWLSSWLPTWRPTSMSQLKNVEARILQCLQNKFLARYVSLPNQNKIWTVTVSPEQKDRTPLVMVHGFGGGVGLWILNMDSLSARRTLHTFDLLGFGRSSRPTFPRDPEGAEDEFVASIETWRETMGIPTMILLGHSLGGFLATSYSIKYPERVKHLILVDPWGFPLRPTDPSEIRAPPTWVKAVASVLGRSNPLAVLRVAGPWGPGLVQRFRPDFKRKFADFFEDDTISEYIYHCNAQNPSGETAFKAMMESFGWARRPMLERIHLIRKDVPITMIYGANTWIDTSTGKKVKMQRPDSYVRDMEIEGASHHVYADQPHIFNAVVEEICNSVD
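Material: mouse ABHD4 enzyme, wild type; Benchmarks: S159A mutant high control, sample median low control; Buffer or medium: HEPES pH 7.0, NaCl, Pluronic buffer; Signal: fluorescence polarization; Read-out: percent inhibition of probe binding, normalized to plate controls; Timing: pre-incubation 45 min, probe exposure 60 min, at 25 °C; Dosing: 8.92 µM, single dose.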
LEDGF integ inh: blockers of LEDGF/p75-dependent integrase strand transfer – biochemical, TR-FRET, high throughput, primary screen; HIV-1 integrase (with human LEDGF/p75); TR-FRET IN-LEDGF/p75 DNA integration, Eu/Cy5; inhibition, % at 3.7 µM; actives 0.64% (n = 370,000); AID 743269, 2014;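 active means inhibition above the screen-wide mean plus 3 SD, cut at about 13% in these data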;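 further: signal is the Cy5 over europium emission ratio at 671 and 618 nm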
TCR-CD3 inh: inhibitors of human TCR-CD3 interaction, primary screen, biochemical, fluorescence, TAMRA-labeled TCR probe. T-cell receptor (TCR). inhibition, % at 9.4 µM. actives 0.37% (n = 360,000). AID 651800, 2012; in the data active means inhibition above about 19%;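 further: recombinant mutant TCR 2C K166C tagged with TAMRA read by polarization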
SIAE primary: human SIAE inhibitors, primary screen, biochemical, fluorescence polarization, FP-Rh probe, 1536-well HTS | SIAE FP-Rh probe binding | inhibition, % at 9.66 µM | actives 0.69% (n = 370,000);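 active means inhibition above a cutoff: mean of compounds within the control limits plus 3 SD of those, cut at about 17% in these data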
TDP2 absorb: human TDP2 enzyme inhibitors, primary screen, biochemical, epi absorbance, recombinant enzyme | T5PNP hydrolysis, p-nitrophenol absorbance 415 nm | inhibition, % at 12.8 µM | actives 0.34% (n = 370,000) | Tyrosyl-DNA phosphodiesterase 2 (Homo sapiens), O95551;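 active means inhibition above the mean of all tested compounds plus 3 SD, set per campaign, cut at about 25% in these data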
Target sequence (O95551 whole entry, looked up): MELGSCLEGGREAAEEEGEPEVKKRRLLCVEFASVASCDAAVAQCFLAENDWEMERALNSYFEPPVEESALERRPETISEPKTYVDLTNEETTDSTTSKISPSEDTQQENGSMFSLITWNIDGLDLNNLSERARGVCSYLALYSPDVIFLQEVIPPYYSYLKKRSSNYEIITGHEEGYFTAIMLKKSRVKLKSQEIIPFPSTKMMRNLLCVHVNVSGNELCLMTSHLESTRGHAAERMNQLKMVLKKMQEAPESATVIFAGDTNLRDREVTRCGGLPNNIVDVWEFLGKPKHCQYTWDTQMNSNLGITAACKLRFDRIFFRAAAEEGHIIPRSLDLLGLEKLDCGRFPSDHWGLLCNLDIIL
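Assay system: recombinant human TDP2 / Reagent: T5PNP substrate at 5 mM, a TopII-DNA adduct mimic / Measured by: epi absorbance from released p-nitrophenol / Evaluation: % inhibition relative to enzyme-containing and enzyme-free wells / Control set: enzyme-free and DMSO wells / Replicates: each compound tested once, singlicate / Schedule: enzyme reaction with compound for 2 h at 37 °C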
IN multimer up: HIV-1 IN multimer formation enhancers, counter-screen for LEDGF/p75 integration inhibitor project, biochemical, TR-FRET; shares compounds with LEDGF integ inh; actives 17% (n = 2,000); AID 1053131, 2014; activation, % at 7.7 µM; TR-FRET HIV-1 integrase multimerization; in the data active means activation above about 8.9%
TRFRET interf: TR-FRET optical interference artefacts, confirmation, artefact control for LEDGF/p75-dependent integration inhibitor project, biochemical, HIV-1 IN multimerization; TR-FRET optical interference counterscreen; 2,000 tested, under 10 active; shares compounds with LEDGF integ inh; inhibition, % at 7.7 µM; AID 1053135, 2014;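 active means inhibition above the mean over all tested compounds plus 3 SD, which no compound reached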
IN-LEDGF confirm: inhibitors of HIV-1 IN-LEDGF/p75 DNA integration, confirmation, biochemical, TR-FRET; shares compounds with LEDGF integ inh; TR-FRET LEDGF/p75-dependent HIV-1 integration; inhibition, % at 3.7 µM; actives 36% (n = 2,000); AID 1053136, 2014; in the data active means inhibition above about 14%
Large screens that a line does not name were inactive (follow-up assays come after a bar, where shown). A selection: hits, their analogues and other compounds. The true share with any hit is near 2.2%.

Oc1ccccc1-c1nc(N2CCCC2)c2ccccc2n1	none
COc1cccc(C(=O)N[C@H](C(=O)N2CCC[C@H]2C(=O)NC2CCCC2)C2CCCCC2)c1	none (no result: HTRA1 inhibitor)
COc1cc(/C=C2\SC(=S)N(NC(=O)c3ccccc3O)C2=O)ccc1O	none
O=S1(=O)CC(N2CCCC2)CN1Cc1cn(Cc2ccc(C(F)(F)F)cc2)nn1 (configuration not stated)	none (no result: HTRA1 inhibitor)
Cc1ccc(C(c2ccc(C)o2)c2cccc([N+](=O)[O-])c2O)o1	none
O=C(CSc1nnnn1-c1cccc2ccccc12)Nc1ccc(C(=O)O)cc1	none
O=[N+]([O-])c1cccc(I)c1	LEDGF integ inh 65 (no result: HTRA1 inhibitor) | IN multimer up inactive | TRFRET interf inactive | IN-LEDGF confirm inactive
COc1cccc(-n2c(SCC(=O)NCCc3ccccc3)nnc2-c2ccoc2C)c1	LEDGF integ inh 14 | IN multimer up inactive | TRFRET interf inactive | IN-LEDGF confirm inactive
COc1ccc(-c2csc(NC(=O)c3ccccc3F)c2C(=O)O)cc1	LEDGF integ inh 15.2 | IN multimer up inactive | TRFRET interf inactive | IN-LEDGF confirm inactive
COc1cc(-c2ccc3c(=O)c4ccccc4sc3c2)cc(OC)c1OC	LEDGF integ inh 16 | IN multimer up 9.3 | TRFRET interf inactive | IN-LEDGF confirm inactive
C/C(=N\NC(=O)c1ccc(N2CCCC2=O)cc1)c1ccccc1	none
Cc1ccc(N2C(=O)[C@@H]3[C@H](C2=O)C2c4ccccc4C=CN2[C@@H]3C(=O)c2ccco2)cc1 (some centres not stated)	LEDGF integ inh 13 | IN multimer up inactive | TRFRET interf inactive | IN-LEDGF confirm 25
CCC1CCc2sc(C(=O)NCC(c3ccc(OC)cc3)N3CCOCC3)cc2C1 (configuration not stated)	LEDGF integ inh 62 | IN multimer up inactive | TRFRET interf inactive | IN-LEDGF confirm inactive
COc1ccc(C(C#N)CC(=O)c2ccc(OCc3ccccc3)c(OC)c2)cc1OC (configuration not stated)	LEDGF integ inh 59.5 | IN multimer up inactive | TRFRET interf inactive | IN-LEDGF confirm inactive
COC(=O)c1cc(S(=O)(=O)N2CCCC2)c(Cl)cc1Cl	LEDGF integ inh 61 | IN multimer up inactive | TRFRET interf inactive | IN-LEDGF confirm inactive
COc1ccc(/C=N/Nc2nc(N)cc(Cl)n2)cc1OC	LEDGF integ inh 28 | IN multimer up inactive | TRFRET interf inactive | IN-LEDGF confirm inactive
CC(=O)c1ccc(OCC(=O)NC2CCCCCC2)cc1	none
CC(=O)Nc1ccc2c(COC(=O)CC3Sc4ccccc4NC3=O)cc(=O)oc2c1 (configuration not stated)	LEDGF integ inh 13.9 | IN multimer up 21.1 | TRFRET interf inactive | IN-LEDGF confirm 13.8
CCOC(=O)C(C(=O)Cc1ccccc1)c1ccccc1 (configuration not stated)	none
O=C1CC(c2ccco2)CC(O)=C1C=NCC1NCCc2ccccc21 (configuration not stated)	LEDGF integ inh 23 | IN multimer up inactive | TRFRET interf inactive | IN-LEDGF confirm inactive
CCCCCCCCCCCCN1CCSCCS1(=O)=O	LEDGF integ inh 22 (no result: HTRA1 inhibitor) | IN multimer up inactive | TRFRET interf inactive | IN-LEDGF confirm inactive
CCCN(CCC)C(=S)NC(=O)c1ccc(-c2ccccc2)cc1	LEDGF integ inh 25.8 | IN multimer up inactive | TRFRET interf inactive | IN-LEDGF confirm 34.9
COC(=O)[C@]12C[C@H](CC(=O)NCCC(C)C)C(=O)N(Cc3ccco3)C1=C[C@H](C(C)(C)C)O[C@@H]2C	none (no result: HTRA1 inhibitor, TCR-CD3 inh)
CCCCCCSc1cc(-c2nc3cnccn3c2NCCCC)ccc1OC	none (no result: ABHD4 inh, LEDGF integ inh, TCR-CD3 inh, SIAE primary, TDP2 absorb)
CCOc1nc(Nc2ccccc2)nc(OCC)n1	LEDGF integ inh 24 | IN multimer up inactive | TRFRET interf inactive | IN-LEDGF confirm inactive
CCCC(=O)N1CCCC1(C)C(=O)Nc1cc(C)ccc1C (configuration not stated)	LEDGF integ inh 85 (no result: HTRA1 inhibitor) | IN multimer up inactive | TRFRET interf inactive | IN-LEDGF confirm inactive
CCc1nc(NCc2cccs2)c2nnn(Cc3ccccc3)c2n1	LEDGF integ inh 16 | IN multimer up inactive | TRFRET interf inactive | IN-LEDGF confirm inactive
Cc1ccccc1C(=O)c1c[nH]c(C(=O)NCCc2ccccn2)c1	LEDGF integ inh 22 | IN multimer up inactive | TRFRET interf inactive | IN-LEDGF confirm inactive
CC1=C(C(=O)O)N2C(=O)[C@@H](NC(=O)[C@H](N)c3ccc(O)cc3)[C@H]2SC1	none
CCCCCOC(=O)CC(C(=O)OCCCCC)N1CCCCC1 (configuration not stated)	LEDGF integ inh 13.7 | IN multimer up inactive | TRFRET interf inactive | IN-LEDGF confirm inactive
CCCCn1c(Nc2ccccc2)nc2ccccc21	none
O=C(NCCCc1ccccc1)[C@H](Cc1c[nH]c2ccccc12)NC1(C(=O)NCCc2c[nH]c3ccccc23)CCC1	none (no result: HTRA1 inhibitor, TCR-CD3 inh)
CC[C@]12C(=O)N(C)C[C@H]([C@@H]3C(=O)N(C)C(=O)[C@@H]31)N2C(=O)c1ccc(C)cc1	none
CCCCCCCC[n+]1cccc(C(=O)N(CC)CC)c1	none
COC(=O)CN1C(=O)[C@H]2[C@@H](/C=C/c3ccccc3)N3C(=O)CN(Cc4ccccc4)C(=O)[C@@]3(C)[C@H]2C1=O	LEDGF integ inh 81.2 | IN multimer up inactive | TRFRET interf inactive | IN-LEDGF confirm inactive
COc1ccccc1C(=O)OCC(=O)c1ccc(CNC(C)=O)s1	none
Cc1cc(-c2csc(N)n2)c(C)n1Cc1ccco1	LEDGF integ inh 24 | IN multimer up 17 | TRFRET interf inactive | IN-LEDGF confirm 80
